Test results as given in article PMC2761948 (Journal of medicinal chemistry, 2009).

Tests used:
4T1 cells [1] = test: Migration assay; type: cell-based, mouse
In short: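 Trypsinised 4T1 cells (5 × 10^4) in 0.2% FBS RPMI with test compound were placed in Transwell inserts (12-μm pore polycarbonate) for 30 min at 37 °C. Inserts then moved to wells with 10% FBS RPMI for 24 h. Migrated and non-migrated cells were crystal violet-stained and methanol-solubilised separately; A570 read. Background-corrected % migration normalised to vehicle; mean ± SD, n = 3.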

4T1 cells [2] = test: F-actin immunostaining; type: cell-based, mouse; settings: 4-h exposure
In short: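 Cells grown overnight on coverslips, then exposed to test compound for 4 h in 2% FBS RPMI 1640. They were fixed in 3.7% formaldehyde, permeabilised 1 h (PBS, 0.1% Triton X-100, 0.1% BSA) and stained 30 min with Alexa Fluor 488 phallotoxin, with DAPI counterstain. Confocal imaging (488/543 nm excitation); fluorescence intensity expressed as % of untreated control.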

[3] = system: focal adhesion kinase (FAK); test: FAK immunostaining and Western blotting; type: cell-based, mouse; settings: 1 h; for FAK degradation (Western blotting): 4T1 cells
In short: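 4T1 cells treated for 1 h with test compound or DMSO. For focal adhesion sites, cells were fixed and immunostained with anti-FAK antibody (2.5 μM test compound, 5 μM comparator). For FAK stability, each agent was given at 5 μM and cell lysates were immunoblotted with anti-FAK monoclonal antibody.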

[4] = system: 4T1 metastatic breast cancer cells; test: Adhesion assay, 4T1 cells to Matrigel-coated surface; type: cell-based, mouse; settings: read-out: IC50, inhibition of 4T1 cell adhesion
[5] = system: MCF-7 breast cancer cells; test: Adhesion assay, MCF-7 cells to Matrigel-coated surface; type: cell-based, human; settings: at 100 μM
In short: (§1)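 Wells coated with 12% (v/v) Matrigel for 1 h at 37 °C, washed with 0.1% BSA-RPMI, then blocked with 0.5% BSA-RPMI for 60 min. Cells were pretreated with test compound for 60 min at 37 °C, seeded at 2 × 10^4 per well, and left to adhere for 30 min. Adherent cells were fixed in formalin, stained with crystal violet and solubilised in 2% SDS; A570 read. Mean ± SD, n = 3.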

[6] = system: SKBR3 breast cancer cells; test: Adhesion assay, SKBR3 cells to Matrigel-coated surface; type: cell-based, human; settings: at 100 μM
In short: as §1

Molecule: Cc1c(C)c2c(c(C)c1OCC(=O)O)CC[C@](C)(/C=C/CC(C)CCCC(C)C)O2 (stereo partly shown) [Compound 5, [2-(4,8-Dimethyl-non-1-enyl)-2,5,7,8-tetramethyl-chroman-6-yloxy]-acetic acid]
- inhibition of serum-induced 4T1 cell migration (4T1 cells [1]; at 5 μM): effective in inhibiting cell migration
- effect on actin stress fiber and lamellipodia formation (4T1 cells [2]; 5 μM): rapid dissolution of stress fiber and impairment of lamellipodia formation
- effect on focal adhesion sites (anti-FAK immunostaining) ([3]; 2.5 μM): loss of focal adhesion sites
- FAK degradation (Western blotting) ([3]; 5 μM): induced FAK degradation

Molecule: Cc1c(C)c2c(c(C)c1OC(=O)CCC(=O)O)CC[C@](C)(CCCC(C)CCCC(C)C)O2 (stereo partly shown) [Compound 2]
- inhibition of serum-induced 4T1 cell migration (4T1 cells [1]; at 5 μM): little effect
- FAK degradation (Western blotting) ([3]; 5 μM): less evident or not appreciable

Molecule: Cc1c(C)c2c(c(C)c1OCC(=O)O)CC[C@](C)(CCCC(C)CCCC(C)C)O2 (stereo partly shown) [Compound 6, [2-(4,8-Dimethyl-nonyl)-2,5,7,8-tetramethyl-chroman-6-yloxy]-acetic acid]
- inhibition of serum-induced 4T1 cell migration (4T1 cells [1]; at 5 μM): effective in inhibiting cell migration
- effect on actin stress fiber and lamellipodia formation (4T1 cells [2]; 10 μM): rapid dissolution of stress fiber and impairment of lamellipodia formation

Molecule: α-tocopheryl succinate [Compound 1, reference compound]
- IC50 [4]: 10 µM
- suppression of MCF-7 cell adhesion [5]: ineffective
- suppression of SKBR3 cell adhesion [6]: ineffective
- inhibition of serum-induced 4T1 cell migration (4T1 cells [1]; at 50 μM): little effect
- effect on actin stress fiber (4T1 cells [2]; 50 μM): remained largely intact
- FAK degradation (Western blotting) ([3]; 5 μM): less evident or not appreciable
- effect on focal adhesion sites (anti-FAK immunostaining) ([3]; 5 μM, negative control): typical punctate pattern

Molecule: Cc1c(C)c2c(c(C)c1OC(=O)CCC(=O)O)CC[C@](C)(/C=C/CC(C)CCCC(C)C)O2 (stereo partly shown) [Compound 4, Succinic acid mono-[2-(4,8-dimethyl-non-1-enyl)-2,5,7,8-tetramethyl-chroman-6-yl] ester]
- inhibition of serum-induced 4T1 cell migration (4T1 cells [1]; at 5 μM): effective in inhibiting cell migration
